Experimental findings from ChEMBL document CHEMBL4627249, “New modification strategy of matrine as Hsp90 inhibitors based on its specific L conformation for cancer treatment” (Bioorg Med Chem, 2020) are described below.

Calls of active or inactive are those of the source. The rule behind the calls is not given here.

Broadly, the IC50 is the concentration needed to halve the response being measured. In general, ΔTm refers to the change in melting temperature against a reference sample.

One assay relates to HeLa. Description: Antiproliferative activity against human HeLa cells assessed as reduction in cell viability after 48 hrs by MTT assay. The assay is classed as functional, cell-based. The essentials: (§1)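 HepG2 or HeLa cells in DMEM with 10% FBS and 1% penicillin-streptomycin were preincubated 24 h (37 °C, 5% CO2). They were then exposed for 48 h to 1, 5, 10, 20, 50 and 100 µM, diluted in medium from DMSO stocks. MTT (5 mg/mL, 20 µL) was added for 4 h, formazan dissolved in DMSO, and A490 read. Each concentration was run in triplicate. IC50 is the mean from dose-response curves of at least three independent experiments; cisplatin was the positive control.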

Another assay relates to HepG2. As to the kind of experiment: Antiproliferative activity against human HepG2 cells assessed as reduction in cell viability after 48 hrs by MTT assay. The class given is functional, cell-based. To be noted: HepG2, 48 h. The gist of the method: as §1
In general terms: Tetrazolium assays rely on reduction of a dye to a coloured formazan, in cell work by metabolically active cells.

For another assay, the system named is MDA-MB-231. Description: Antiproliferative activity against human MDA-MB-231 cells assessed as reduction in cell viability after 48 hrs by MTT assay. The conditions noted are these: MDA-MB-231, 48 h. The class given is functional, cell-based.
Assay [1] addresses Heat shock protein HSP90 (Homo sapiens) (UniProt P07900+P08238).

In the case of `Cc1c(/N=C2\CCC[C@@H]3[C@H]4CCCN5CCC[C@@H](CN23)[C@@H]45)cccc1[N+](=O)[O-]`, the half-inhibitory concentration (IC50) in the assay with HeLa was more than 100 µM; in the assay with HepG2, 86.1 µM; in the assay on MDA-MB-231, more than 100 µM. In addition, the ΔTm in assay [1] was -1.06 °C.
For `c1ccc(Oc2ccc(/N=C3\CCC[C@@H]4[C@H]5CCCN6CCC[C@@H](CN34)[C@@H]56)cc2)cc1`, the IC50 in the assay with HeLa was found to be 33.7 µM; with HepG2, 51.3 µM; in the assay with MDA-MB-231 it was 55.2 µM. Moreover, in assay [1], the ΔTm is -1.3 °C.
In the case of `COc1ccc2nc3c(c(N)c2c1)CC[C@@H]1[C@H]2CCCN4CCC[C@@H](CN31)[C@@H]24`, the values for the IC50 in the assay on HeLa, in the assay on HepG2 and in the assay with MDA-MB-231 were 18 µM, 10.9 µM and 21.2 µM, respectively. Besides, the ΔTm in assay [1] was -5.48 °C.
With `O=C1CCCC[C@@H]2[C@H]3CCCN4CCC[C@@H](CN12)[C@@H]34`, the IC50 with HeLa, in the assay with HepG2 and with MDA-MB-231 was more than 100 µM each time.
In the case of `c1ccc(/N=C2\CCC[C@@H]3[C@H]4CCCN5CCC[C@@H](CN23)[C@@H]45)cc1`, the IC50 with HeLa, with HepG2 and with MDA-MB-231 was more than 100 µM throughout. Further, in assay [1], the ΔTm is -0.57 °C.
As to `N#Cc1ccccc1/N=C1\CCC[C@@H]2[C@H]3CCCN4CCC[C@@H](CN12)[C@@H]34`, the IC50 in the assay on HeLa, with HepG2 and in the assay on MDA-MB-231 was more than 100 µM in each case. For the same compound, in assay [1], the ΔTm was -1.44 °C.
Regarding `Nc1c2c(nc3ccc(Br)cc13)N1C[C@@H]3CCCN4CCC[C@@H]([C@H]34)[C@H]1CC2`, the IC50 is 6.9 µM in the assay with HeLa, 9.7 µM in the assay with HepG2 and 9.7 µM in the assay with MDA-MB-231. Further, the ΔTm in assay [1] was -7.58 °C.
Take `O=C1C[C@@H]2[C@H]3CCCN4CCC[C@@H](CN12)[C@@H]34`: the IC50 in the assay on HeLa, in the assay on HepG2 and in the assay on MDA-MB-231 was more than 100 µM each time. Also, in assay [1], the ΔTm was 0.44 °C.
In the case of `c1ccc(-c2ccc(/N=C3\CCC[C@@H]4[C@H]5CCCN6CCC[C@@H](CN34)[C@@H]56)cc2)cc1`, the IC50 stood at 23.7 µM in the assay with HeLa, 11 µM in the assay on HepG2 and 24.6 µM in the assay with MDA-MB-231. Moreover, in assay [1], the ΔTm was -4.91 °C.
Consider `Nc1c2c(nc3ccccc13)N1C[C@@H]3CCCN4CCC[C@@H]([C@H]34)[C@H]1CC2`, for which the half-maximal inhibitory concentration (IC50) in the assay with HeLa is 23.3 µM; in the assay with HepG2, 14.3 µM; in the assay on MDA-MB-231 it was 22.2 µM. The ΔTm in assay [1] was -3.12 °C.
Turning to `Nc1c2c(nc3ccc(F)cc13)N1C[C@@H]3CCCN4CCC[C@@H]([C@H]34)[C@H]1CC2`, the IC50 with HeLa stood at 18.8 µM; with HepG2, 13.1 µM; in the assay with MDA-MB-231, 37.3 µM. Further, in assay [1], the ΔTm is -2.3 °C.
For the compound `Nc1c2c(nc3ccc(Cl)cc13)N1C[C@@H]3CCCN4CCC[C@@H]([C@H]34)[C@H]1CC2`, the IC50 came out at 8.9 µM in the assay with HeLa, 6.4 µM in the assay on HepG2 and 14.3 µM in the assay with MDA-MB-231. In assay [1], the ΔTm is -6.58 °C.
On to `Clc1ccc(/N=C2\CCC[C@@H]3[C@H]4CCCN5CCC[C@@H](CN23)[C@@H]45)cc1`, for which the IC50 was more than 100 µM in the assay on HeLa, more than 100 µM in the assay on HepG2 and 73.4 µM with MDA-MB-231. Further, the deltaTm result in assay [1] was “inactive”.
As to `O=C1CCC[C@@H]2[C@H]3CCCN4CCC[C@@H](CN12)[C@@H]34` [MATRINE], the IC50 in the assay with HeLa worked out at 4330 µM; in the assay with HepG2, 4510 µM; in the assay on MDA-MB-231, 5370 µM. Besides, the ΔTm in assay [1] was found to be 0.04 °C.
In the case of `Cc1ccc2nc3c(c(N)c2c1)CC[C@@H]1[C@H]2CCCN4CCC[C@@H](CN31)[C@@H]24`, the IC50 came to 13.4 µM with HeLa, 9.2 µM in the assay with HepG2 and 16.9 µM in the assay on MDA-MB-231. Moreover, in assay [1], the ΔTm was -4.27 °C.
As for `CCOc1ccc(/N=C2\CCC[C@@H]3[C@H]4CCCN5CCC[C@@H](CN23)[C@@H]45)cc1`, the IC50 in the assay with HeLa is more than 100 µM; with HepG2, 97.5 µM; in the assay with MDA-MB-231 it was more than 100 µM. Also, the ΔTm in assay [1] was 0 °C.
As for `Nc1c2c(nc3ccc([N+](=O)[O-])cc13)N1C[C@@H]3CCCN4CCC[C@@H]([C@H]34)[C@H]1CC2`, the IC50 in the assay with HeLa stood at 69.2 µM; in the assay on HepG2, 35.1 µM; in the assay with MDA-MB-231 it was 24.4 µM. The ΔTm in assay [1] is -0.24 °C.
Consider `CC(C)c1ccc(/N=C2\CCC[C@@H]3[C@H]4CCCN5CCC[C@@H](CN23)[C@@H]45)cc1`, for which the IC50 in the assay on HeLa was 93.3 µM; in the assay on HepG2, 96.6 µM; in the assay with MDA-MB-231 it was 77.5 µM. The ΔTm in assay [1] is -1.24 °C.
